The values below come from PMC3725831 (European journal of inorganic chemistry, 2011).

The test system of assay [1] is cancer and normal colon cells. As to conditions: both cell lines (cancer and normal colon cells); cited from earlier work.
Assay [2] relates to cisplatin-resistant ovarian and testicular cancer cell lines. As to conditions: ref 9c; cited from earlier work.
In assay [3] the test system is HT-29 (human colon adenocarcinoma). The assay is described as follows: MTS cytotoxicity assay, HT-29 cells. The assay is classed as cell-based. In a few lines: (§1)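 Cells grown in McCoy's 5a with 10% FBS, 1% NEAA and 2% HEPES at 37 °C, 5% CO2, then seeded at 2000–5,000/well 24 h before dosing. Test compound in DMSO (<0.5% final) was given as six-point 4-fold serial dilutions for 24, 48 or 72 h. Read-out was MTS plus phenazine methosulphate for 3 h, OD490 versus DMSO controls. IC50 from curves; mean ± SE, three replications.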
Background: Formazan colour is commonly taken as a measure of viable cells.

Assay [4] has as its system CCD-18Co (human colon fibroblasts). The assay is described as follows: MTS cytotoxicity assay, non-cancerous CCD-18Co cells. Format: cell-based. In a few lines:
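Colon fibroblasts grown in EMEM with 10% FBS, 1% NEAA and 1% L-glutamine at 37 °C, 5% CO2; used at PDL 26–35. Seeded at 2000–5,000/well 24 h before dosing. Test compound in DMSO (<0.5% final) was given as six-point 4-fold serial dilutions for 24, 48 or 72 h. Read-out was MTS/phenazine methosulphate for 3 h, OD490 versus DMSO controls. IC50 from curves; mean ± SE, three replications.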

The subject of assay [5] is Caco-2 (human epithelial colorectal adenocarcinoma). The assay is described as follows: MTS cytotoxicity assay, Caco-2 cells. The assay is classed as cell-based.
For assay [6], the system named is HCT-116 (human colon carcinoma). The assay is described as follows: MTS cytotoxicity assay, HCT-116 cells. The assay is classed as cell-based. The essentials:
as §1

Read-outs that look alike come from different tables or passages of the source.

Regarding `N.N.[Cl][Pt][Cl]` [Cisplatin], the “inhibition of cell proliferation” value in assay [1] is reported as “about 70%”.
With `Cc1ccnc2c1ccc1c(C)ccnc12.Cc1ccnc2c1ccc1c(C)ccnc12.O=S(=O)([O-])[O-].[O]=[V+2]` [metvan, bis(4,7-dimethyl-1,10-phenanthroline)sulfatooxovanadium(IV)], the “effectiveness against cisplatin-resistant cancer cell lines” value in assay [2] is on record as “highly effective”.
The IC50 is the concentration at which inhibition is half-maximal. In the case of `COc1cc([C@@H]2c3cc4c(cc3[C@@H](O[C@@H]3O[C@@H]5CO[C@@H](C)O[C@H]5[C@H](O)[C@H]3O)[C@H]3COC(=O)[C@H]23)OCO4)cc(OC)c1O` [Etoposide], the IC50 in assay [3] (HT-29, 24 h, read-out: IC50 HT-29 24 hours) worked out at 19.2 ± 0.8 µM; in assay [3] (HT-29, 48 h, read-out: IC50 HT-29 48 hours) it was 17.3 ± 1.9 µM; in assay [3] (HT-29, 72 h, read-out: IC50 HT-29 72 hours) it was 15.8 ± 2.4 µM; in assay [4] (24 h, read-out: IC50 CCD-18Co 24 hours), 82.5 ± 3.1 µM; in assay [4] (48 h, read-out: IC50 CCD-18Co 48 hours), 79.2 ± 1.2 µM; in assay [4] (72 h, read-out: IC50 CCD-18Co 72 hours), 73.2 ± 1.9 µM. Further, the IC50 is 47.6 ± 0.8 µM in assay [5] (Caco-2, 24 h, read-out: IC50 Caco-2 24 hours); 46.2 ± 1.9 µM in assay [5] (Caco-2, 48 h, read-out: IC50 Caco-2 48 hours); 40.9 ± 1.5 µM in assay [5] (Caco-2, 72 h, read-out: IC50 Caco-2 72 hours); 40.8 ± 0.5 µM in assay [6] (HCT-116, 24 h, read-out: IC50 HCT-116 24 hours); 36.2 ± 2 µM in assay [6] (HCT-116, 48 h, read-out: IC50 HCT-116 48 hours); 38.4 ± 1.2 µM in assay [6] (HCT-116, 72 h, read-out: IC50 HCT-116 72 hours).
